ChEMBL document CHEMBL2163301, “Substrates for efficient fluorometric screening employing the NAD-dependent sirtuin 5 lysine deacylase (KDAC) enzyme” (J Med Chem, 2012)
The source made the active and inactive calls. The rule behind the calls is not given here. Where a SMILES comes first, the peptide text is derived from it. The star is where a group is joined. AMC = Cc1cc(=O)oc2cc(N*)ccc12

What follows are compounds tested against T1, NAD-dependent protein deacetylase sirtuin-1 (Homo sapiens) (UniProt Q96EB6) (assay: Activity of human truncated SIRT1-GST fusion protein at 50 uM after 1 hr by trypsin developer-based fluorescence assay).
T1 sequence (whole entry): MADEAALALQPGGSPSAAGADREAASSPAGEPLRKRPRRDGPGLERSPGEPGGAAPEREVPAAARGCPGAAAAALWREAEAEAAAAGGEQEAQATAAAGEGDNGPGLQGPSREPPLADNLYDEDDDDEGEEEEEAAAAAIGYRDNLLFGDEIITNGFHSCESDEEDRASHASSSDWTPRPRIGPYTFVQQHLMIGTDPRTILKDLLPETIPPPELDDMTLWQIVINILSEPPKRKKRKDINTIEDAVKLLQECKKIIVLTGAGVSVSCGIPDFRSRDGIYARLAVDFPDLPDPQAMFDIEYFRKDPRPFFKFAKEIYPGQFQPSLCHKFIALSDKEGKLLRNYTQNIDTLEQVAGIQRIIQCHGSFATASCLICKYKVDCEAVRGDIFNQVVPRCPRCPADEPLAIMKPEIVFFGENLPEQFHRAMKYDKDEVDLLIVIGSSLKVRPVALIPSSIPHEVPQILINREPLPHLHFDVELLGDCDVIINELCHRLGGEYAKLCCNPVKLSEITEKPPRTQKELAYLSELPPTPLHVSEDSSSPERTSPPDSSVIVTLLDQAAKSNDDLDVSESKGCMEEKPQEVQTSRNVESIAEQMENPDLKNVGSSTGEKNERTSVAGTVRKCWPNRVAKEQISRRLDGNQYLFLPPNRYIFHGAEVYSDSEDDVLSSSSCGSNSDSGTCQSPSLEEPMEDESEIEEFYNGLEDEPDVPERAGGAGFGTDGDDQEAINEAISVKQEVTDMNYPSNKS
In short: (§1)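 Acetylated substrates were each treated with commercial full-length His-tagged SIRT1 or truncated SIRT1-GST fusion, with NAD, in Tris-Cl pH 8.0 buffer containing BSA. End point: 1 h at 37 °C, then nicotinamide (2 mM)/trypsin (0.4 mg/mL) developer for 15–30 min at room temperature. Fluorescence read at ex 360/em 460 nm against no-enzyme control wells.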

Row | Compound | Activity
1 | CC(=O)NCCCC[C@H](NC(=O)[C@H](CCCCN)NC(=O)[C@@H]1CCCN1C(=O)[C@H](CCC(N)=O)NC(C)=O)C(=O)Nc1ccc2c(C)cc(=O)oc2c1 (Ac-QPKK(Ac)-{AMC}) | inactive
2 | CC(=O)NCCCC[C@H](NC(=O)[C@H](CCCCNC(C)=O)NC(=O)[C@H](Cc1cnc[nH]1)NC(=O)[C@H](CCCNC(=N)N)NC(C)=O)C(=O)Nc1ccc2c(C)cc(=O)oc2c1 (Ac-RHK(Ac)K(Ac)-{AMC}) | inactive

These compounds were tested against T1, NAD-dependent protein deacetylase sirtuin-1 (Homo sapiens) (assay: Activity of human full length SIRT1 enzyme at 50 uM after 1 hr by trypsin developer-based fluorescence assay).
In short: as §1

Row | Compound | Activity
3 | CC(=O)NCCCC[C@H](NC(=O)[C@H](CCCCN)NC(=O)[C@@H]1CCCN1C(=O)[C@H](CCC(N)=O)NC(C)=O)C(=O)Nc1ccc2c(C)cc(=O)oc2c1 (Ac-QPKK(Ac)-{AMC}) | inactive
4 | CC(=O)NCCCC[C@H](NC(=O)[C@H](CCCCNC(C)=O)NC(=O)[C@H](Cc1cnc[nH]1)NC(=O)[C@H](CCCNC(=N)N)NC(C)=O)C(=O)Nc1ccc2c(C)cc(=O)oc2c1 (Ac-RHK(Ac)K(Ac)-{AMC}) | inactive

These compounds were tested against T2, NAD-dependent protein deacetylase sirtuin-7 (Homo sapiens) (UniProt Q9NRC8) (assay: Activity of recombinant human SIRT7 assessed as deacylation of compound at 50 uM after 1 hr by trypsin developer-based fluorescence assay).
T2 sequence (whole entry): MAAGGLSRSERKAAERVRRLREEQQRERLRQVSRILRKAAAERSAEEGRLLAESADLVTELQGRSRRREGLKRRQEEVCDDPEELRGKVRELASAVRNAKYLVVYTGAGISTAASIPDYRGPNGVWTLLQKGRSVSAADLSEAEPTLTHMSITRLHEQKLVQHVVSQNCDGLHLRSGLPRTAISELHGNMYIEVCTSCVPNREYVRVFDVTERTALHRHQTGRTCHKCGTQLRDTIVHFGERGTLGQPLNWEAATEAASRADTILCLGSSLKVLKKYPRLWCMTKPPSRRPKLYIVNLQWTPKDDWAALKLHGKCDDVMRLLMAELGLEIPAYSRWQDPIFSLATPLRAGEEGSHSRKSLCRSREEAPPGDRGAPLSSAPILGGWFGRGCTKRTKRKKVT
In short: (§2)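 Recombinant sirtuin at 1 μg per 50 μL reaction, with SIRT1-GST fusion as the SIRT1 source. Fluorogenic substrate and NAD incubated in Tris-Cl buffer pH 8.0 with BSA (1 mg/mL) for 1 h at 37 °C. Developer with nicotinamide (2 mM) and trypsin (0.4 mg/mL) added, 15–30 min at room temperature. Fluorescence read at ex 360/em 460 nm and normalized to no-enzyme wells. At least two experiments in duplicate.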

Row | Compound | Activity
5 | CC(=O)NCCCC[C@H](NC(=O)[C@H](CCCCN)NC(=O)[C@@H]1CCCN1C(=O)[C@H](CCC(N)=O)NC(C)=O)C(=O)Nc1ccc2c(C)cc(=O)oc2c1 (Ac-QPKK(Ac)-{AMC}) | inactive
6 | CC(=O)NCCCC[C@H](NC(=O)[C@H](CCCCNC(C)=O)NC(=O)[C@H](Cc1cnc[nH]1)NC(=O)[C@H](CCCNC(=N)N)NC(C)=O)C(=O)Nc1ccc2c(C)cc(=O)oc2c1 (Ac-RHK(Ac)K(Ac)-{AMC}) | inactive

These compounds were tested against T1, NAD-dependent protein deacetylase sirtuin-1 (Homo sapiens) (assay: Activity of human SIRT1 assessed as deacylation of compound at 50 uM after 1 hr by trypsin developer-based fluorescence assay).
In short: as §2

Row | Compound | Activity
7 | CC(=O)NCCCC[C@H](NC(=O)[C@H](CCCCN)NC(=O)[C@@H]1CCCN1C(=O)[C@H](CCC(N)=O)NC(C)=O)C(=O)Nc1ccc2c(C)cc(=O)oc2c1 (Ac-QPKK(Ac)-{AMC}) | Active
8 | CC(=O)NCCCC[C@H](NC(=O)[C@H](CCCCNC(C)=O)NC(=O)[C@H](Cc1cnc[nH]1)NC(=O)[C@H](CCCNC(=N)N)NC(C)=O)C(=O)Nc1ccc2c(C)cc(=O)oc2c1 (Ac-RHK(Ac)K(Ac)-{AMC}) | Active

These compounds were tested against NAD-dependent protein deacylase sirtuin-6 (Homo sapiens) (UniProt Q8N6T7) (assay: Activity of human SIRT6 assessed as deacylation of compound at 50 uM after 1 hr by trypsin developer-based fluorescence assay).
In short: as §2

Chain of NAD-dependent protein deacylase sirtuin-6 (Homo sapiens) (Q8N6T7 whole entry): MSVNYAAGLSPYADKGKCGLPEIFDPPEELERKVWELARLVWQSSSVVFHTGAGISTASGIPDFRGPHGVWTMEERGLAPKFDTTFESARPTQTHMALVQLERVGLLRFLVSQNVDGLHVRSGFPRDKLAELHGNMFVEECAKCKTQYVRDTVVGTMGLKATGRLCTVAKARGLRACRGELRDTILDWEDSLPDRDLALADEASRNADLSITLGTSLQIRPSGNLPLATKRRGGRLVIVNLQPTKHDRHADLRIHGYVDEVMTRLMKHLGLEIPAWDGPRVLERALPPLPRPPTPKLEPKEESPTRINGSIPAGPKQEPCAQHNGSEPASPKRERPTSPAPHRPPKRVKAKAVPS

Row | Compound | Activity
9 | CC(=O)NCCCC[C@H](NC(=O)[C@H](CCCCN)NC(=O)[C@@H]1CCCN1C(=O)[C@H](CCC(N)=O)NC(C)=O)C(=O)Nc1ccc2c(C)cc(=O)oc2c1 (Ac-QPKK(Ac)-{AMC}) | inactive
10 | CC(=O)NCCCC[C@H](NC(=O)[C@H](CCCCNC(C)=O)NC(=O)[C@H](Cc1cnc[nH]1)NC(=O)[C@H](CCCNC(=N)N)NC(C)=O)C(=O)Nc1ccc2c(C)cc(=O)oc2c1 (Ac-RHK(Ac)K(Ac)-{AMC}) | inactive

These compounds were tested against T3, NAD-dependent protein deacetylase sirtuin-2 (Homo sapiens) (UniProt Q8IXJ6) (assay: Activity of human SIRT2 assessed as deacylation of compound at 50 uM after 1 hr by trypsin developer-based fluorescence assay).
T3 sequence (whole entry): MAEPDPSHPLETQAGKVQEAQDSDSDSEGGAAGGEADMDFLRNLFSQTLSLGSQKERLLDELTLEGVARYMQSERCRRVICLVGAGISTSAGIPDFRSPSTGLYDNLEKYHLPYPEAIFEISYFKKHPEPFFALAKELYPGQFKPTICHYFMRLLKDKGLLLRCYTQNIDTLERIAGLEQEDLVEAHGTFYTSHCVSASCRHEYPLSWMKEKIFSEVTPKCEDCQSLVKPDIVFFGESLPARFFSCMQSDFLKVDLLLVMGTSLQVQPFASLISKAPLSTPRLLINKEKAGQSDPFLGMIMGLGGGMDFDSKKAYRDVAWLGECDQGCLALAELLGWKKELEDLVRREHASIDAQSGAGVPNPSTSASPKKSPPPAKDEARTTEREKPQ
In short: as §2

Row | Compound | Activity
11 | CC(=O)NCCCC[C@H](NC(=O)[C@H](CCCCN)NC(=O)[C@@H]1CCCN1C(=O)[C@H](CCC(N)=O)NC(C)=O)C(=O)Nc1ccc2c(C)cc(=O)oc2c1 (Ac-QPKK(Ac)-{AMC}) | Active
12 | CC(=O)NCCCC[C@H](NC(=O)[C@H](CCCCNC(C)=O)NC(=O)[C@H](Cc1cnc[nH]1)NC(=O)[C@H](CCCNC(=N)N)NC(C)=O)C(=O)Nc1ccc2c(C)cc(=O)oc2c1 (Ac-RHK(Ac)K(Ac)-{AMC}) | Active

These compounds were tested against T4, NAD-dependent protein lipoamidase sirtuin-4, mitochondrial (Homo sapiens) (UniProt Q9Y6E7) (assay: Activity of recombinant human SIRT4 assessed as deacylation of compound at 50 uM after 1 hr by trypsin developer-based fluorescence assay).
T4 sequence (whole entry): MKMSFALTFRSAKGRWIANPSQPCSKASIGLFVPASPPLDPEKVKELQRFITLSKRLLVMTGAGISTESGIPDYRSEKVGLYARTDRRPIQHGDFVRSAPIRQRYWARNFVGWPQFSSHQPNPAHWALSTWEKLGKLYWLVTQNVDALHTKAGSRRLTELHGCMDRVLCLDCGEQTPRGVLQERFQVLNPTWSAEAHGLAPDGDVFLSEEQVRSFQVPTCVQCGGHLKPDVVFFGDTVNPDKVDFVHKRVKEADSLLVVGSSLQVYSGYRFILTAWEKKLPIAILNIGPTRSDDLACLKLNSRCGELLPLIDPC
In short: as §2

Row | Compound | Activity
13 | CC(=O)NCCCC[C@H](NC(=O)[C@H](CCCCN)NC(=O)[C@@H]1CCCN1C(=O)[C@H](CCC(N)=O)NC(C)=O)C(=O)Nc1ccc2c(C)cc(=O)oc2c1 (Ac-QPKK(Ac)-{AMC}) | inactive
14 | CC(=O)NCCCC[C@H](NC(=O)[C@H](CCCCNC(C)=O)NC(=O)[C@H](Cc1cnc[nH]1)NC(=O)[C@H](CCCNC(=N)N)NC(C)=O)C(=O)Nc1ccc2c(C)cc(=O)oc2c1 (Ac-RHK(Ac)K(Ac)-{AMC}) | inactive

The compounds below were run against NAD-dependent protein deacylase sirtuin-5, mitochondrial (Homo sapiens) (UniProt Q9NXA8) (assay: Activity of human SIRT5 assessed as deacylation of compound at 50 uM after 1 hr by trypsin developer-based fluorescence assay).
In short: as §2

Chain of NAD-dependent protein deacylase sirtuin-5, mitochondrial (Homo sapiens) (Q9NXA8 37-310 limits assumed): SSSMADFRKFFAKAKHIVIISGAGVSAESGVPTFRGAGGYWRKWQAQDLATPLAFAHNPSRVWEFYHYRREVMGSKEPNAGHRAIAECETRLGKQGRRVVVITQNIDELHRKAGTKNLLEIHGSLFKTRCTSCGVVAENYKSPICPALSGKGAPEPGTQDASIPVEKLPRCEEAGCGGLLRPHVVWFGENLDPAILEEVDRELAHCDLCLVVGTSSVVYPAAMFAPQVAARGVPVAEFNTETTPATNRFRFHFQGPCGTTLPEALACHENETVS

Row | Compound | Activity
15 | CC(=O)NCCCC[C@H](NC(=O)[C@H](CCCCN)NC(=O)[C@@H]1CCCN1C(=O)[C@H](CCC(N)=O)NC(C)=O)C(=O)Nc1ccc2c(C)cc(=O)oc2c1 (Ac-QPKK(Ac)-{AMC}) | inactive
16 | CC(=O)NCCCC[C@H](NC(=O)[C@H](CCCCNC(C)=O)NC(=O)[C@H](Cc1cnc[nH]1)NC(=O)[C@H](CCCNC(=N)N)NC(C)=O)C(=O)Nc1ccc2c(C)cc(=O)oc2c1 (Ac-RHK(Ac)K(Ac)-{AMC}) | inactive

The compounds below were run against T5, NAD-dependent protein deacetylase sirtuin-3, mitochondrial (Homo sapiens) (UniProt Q9NTG7) (assay: Activity of human SIRT3 assessed as deacylation of compound at 50 uM after 1 hr by trypsin developer-based fluorescence assay).
T5 sequence (whole entry): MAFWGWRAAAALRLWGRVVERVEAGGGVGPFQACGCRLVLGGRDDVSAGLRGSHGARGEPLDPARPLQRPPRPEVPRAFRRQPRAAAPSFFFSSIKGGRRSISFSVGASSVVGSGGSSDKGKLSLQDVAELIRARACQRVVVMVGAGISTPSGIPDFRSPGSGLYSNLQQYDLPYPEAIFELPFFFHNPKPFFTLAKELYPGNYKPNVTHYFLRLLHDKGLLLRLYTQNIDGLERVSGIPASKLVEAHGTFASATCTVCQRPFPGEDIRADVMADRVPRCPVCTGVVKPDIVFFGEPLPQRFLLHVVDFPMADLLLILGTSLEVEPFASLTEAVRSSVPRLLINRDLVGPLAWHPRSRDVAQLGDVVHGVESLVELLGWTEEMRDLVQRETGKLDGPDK
In short: as §2

Row | Compound | Activity
17 | CC(=O)NCCCC[C@H](NC(=O)[C@H](CCCCN)NC(=O)[C@@H]1CCCN1C(=O)[C@H](CCC(N)=O)NC(C)=O)C(=O)Nc1ccc2c(C)cc(=O)oc2c1 (Ac-QPKK(Ac)-{AMC}) | Active
18 | CC(=O)NCCCC[C@H](NC(=O)[C@H](CCCCNC(C)=O)NC(=O)[C@H](Cc1cnc[nH]1)NC(=O)[C@H](CCCNC(=N)N)NC(C)=O)C(=O)Nc1ccc2c(C)cc(=O)oc2c1 (Ac-RHK(Ac)K(Ac)-{AMC}) | Active
